Calls of active or inactive are those of the source.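 The calls were made as follows: active = compounds cutting cell ATP signal whose AC50 is at most twice their top valid dose; inconclusive = flat curve with 30 to 70% signal loss, or poor fit; inactive = the rest.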
System: MALME3 melanoma viability, CellTiter-Glo ATP luminescence, 24 h
Test: MALME3 melanoma cell viability loss, dose response, orthogonal assay for MITF inhibitor project, CellTiter-Glo luminescence, dry powder, set 3 (AID 624362)
Procedure, shortened: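 Test system: MALME3 melanoma cells / Doses: multiple compound doses delivered by pin transfer / Times: compound exposure at 37 °C, cells plated one day earlier / Technique: CellTiter-Glo ATP luminescence / Read-out basis: ATP-based viability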

SMILES | AC50
NC1=C(NS(=O)(=O)c2ccccc2)C(=O)c2ccccc2C1=O | 15 µM
O=C1C=C(NS(=O)(=O)c2ccc(Br)cc2)C(=O)c2ccccc21 | 14.3 µM
O=C1C=C(NS(=O)(=O)c2ccccc2)C(=O)c2ccccc21 | 11.6 µM
O=C1C(NS(=O)(=O)c2ccccc2)=C(c2ccccc2)C(=O)c2ccccc21 | > 70 µM (inactive)
O=C1C=C(NS(=O)(=O)c2cccs2)C(=O)c2ccccc21 | 15.3 µM
COC1=C(NS(=O)(=O)c2cccs2)C(=O)c2ccccc2C1=O | 23.4 µM
O=C1C(Nc2ccccc2)=C(c2ccccc2)C(=O)c2ccccc21 | 36 µM
O=C1C=C(Nc2ccccc2)C(=O)c2ccccc21 | 2.89 µM
COC1=C(NS(=O)(=O)c2ccc(Br)cc2)C(=O)c2ccccc2C1=O | 14.7 µM
NC1=C(NS(=O)(=O)c2ccc(Br)s2)C(=O)c2ccccc2C1=O | > 70 µM (inactive)
NC1=C(NS(=O)(=O)c2cccs2)C(=O)c2ccccc2C1=O | 16.8 µM
COC1=C(Nc2ccccc2)C(=O)c2ccccc2C1=O | 7.46 µM
